# Bioassay records (PubChem BioAssay)
# Most compounds without a hit are left out; they make up all but 4% or so of the library.
# KCNQ1 inh – human KCNQ1 channel inhibition; CHO-K1 KCNQ1, FluxOR thallium flux fluorescence; active compounds read high; P51787; AID 2642; B-score at 10 µM; hit rate 1.3% among 310,000;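 active means compounds whose thallium flux B-score, printed positive for inhibition, exceeds three library SD while starting fluorescence stays within three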;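 further: channel opened by potassium depolarization with thallium stimulus after 20 min compound exposure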
# hERG rescue – shields human hERG channel from block by proarrhythmic agents. CHO-hERG, FluxOR thallium flux, dofetilide IC70 present. Q12809. activation (rescue from dofetilide block), less the hit threshold, % at 10 µM. hit rate 0.51% among 310,000;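 active means activation above the mean of controls blocked by dofetilide plus 5 SD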;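 further: thallium influx through hERG after potassium depolarization seen as dye fluorescence rise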
# KCNQ1 act – potentiators or activators of human KCNQ1 potassium channel; P51787; CHO-K1 KCNQ1, thallium flux FluxOR fluorescence; active compounds read high; B-score at 10 µM; AID 2648; hit rate 0.35% among 310,000;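 active means fluorescence ratio B-score, a plate-corrected score, at least three library SD, with initial intensity B-score within 5 SD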
#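 Assay system: CHO-K1 cells stably expressing KCNQ1. Medium: assay buffer for compound exposure, DMSO matched across wells. Timing: 37 °C overnight plating, 90-min dark dye load, 20-min compound pretreatment. Signal: kinetic FluxOR fluorescence, 10 s baseline plus 110 s post-stimulus.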
# KCNK3 block – human KCNK3 channel inhibition, primary screen. CHO-KCNK3 thallium flux, FluxOR fluorescence; active compounds read low. B-score at 10 µM. hit rate 0.84% among 340,000;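 active means B-score under library mean minus 4 SD, starting fluorescence ratio at most library mean plus 5 SD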;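 further: more negative B-score means stronger inhibition of thallium flux through KCNK3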
# KCNK9 block – human KCNK9 channel inhibition | hit rate 1.2% among 310,000 | Q9NPC2 | HEK293 KCNK9, FluxOR thallium flux fluorescence; active compounds read low | AID 488922 | B-score at 10 µM;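 active means ratio B-score over 3 SD below the library mean, with starting fluorescence within 5 SD of its mean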;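 further: negative B-score means less thallium flux so channel inhibition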
# Target sequence (Q9NPC2 whole entry, looked up): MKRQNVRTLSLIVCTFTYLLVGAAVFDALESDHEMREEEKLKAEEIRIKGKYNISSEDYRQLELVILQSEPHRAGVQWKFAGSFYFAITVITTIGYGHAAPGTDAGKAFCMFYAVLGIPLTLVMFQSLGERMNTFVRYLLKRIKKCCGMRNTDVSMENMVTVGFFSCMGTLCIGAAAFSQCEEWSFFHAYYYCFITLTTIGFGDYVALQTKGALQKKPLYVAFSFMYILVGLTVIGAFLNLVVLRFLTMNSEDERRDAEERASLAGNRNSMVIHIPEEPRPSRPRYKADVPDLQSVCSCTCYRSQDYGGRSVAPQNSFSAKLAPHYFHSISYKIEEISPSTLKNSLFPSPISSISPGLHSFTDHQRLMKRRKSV
# PHOSPHO1 inh – PHOSPHO1 (human) inhibition; inhibition, % at 13.3 µM; recombinant PHOSPHO1, absorbance phosphatase assay; Q8TCT1; hit rate 1.1% among 290,000; in the data active means inhibition above about 60%
# An asterisk follows results filed as active; i = inactive; · = not tested or not shown.
SMILES,KCNQ1 inh,hERG rescue,KCNQ1 act,KCNK3 block,KCNK9 block,PHOSPHO1 inh
CCSc1nnc2c(n1)OC(c1ccc(C(=O)O)cc1)N(C(C)=O)c1ccccc1-2 (centres undefined),i,-6,i,i,i,0
O=C(c1ccco1)N1N=C(c2cccs2)CC1c1cc([N+](=O)[O-])ccc1O (centres undefined),i,-12,i,i,i,61*
O=C(Nc1cccc(C(F)(F)F)c1)C12CC3CC(CC(C3)C1)C2,i,5.0*,i,i,i,-8
O=C1ON=C(c2cccc([N+](=O)[O-])c2)/C1=C/c1ccc(O)cc1,7*,-25,i,i,i,3
COC(=O)c1cc(=O)n(Cc2ccc(OC)c(OC)c2)c(=Nc2ccc(F)cc2)s1,6*,-9,i,i,i,-19
CCSc1nc2c(c(=O)[nH]c(=O)n2C)n1CC(O)COc1ccccc1 (centres undefined),i,-8,i,i,i,29
CC(C)Cc1nnc(NC(=O)CCC(=O)Nc2ccc(F)cc2)s1,i,-5,i,i,i,0
Fc1cccc2sc(Nc3nc4cc5c(cc4s3)OCCO5)nc12,i,18*,i,i,i,-4
COc1ccc(C)cc1NC(=O)C1CCC(CNc2c(N3CCOCC3)c(=O)c2=O)CC1 (centres undefined),i,-7,i,i,i,-7
O=C(NCc1ccco1)c1sc(=S)n2c1[nH]c(=O)c1ccccc12,7*,-9,i,i,i,54
Cc1cc(C)n2c(SCC(=O)Nc3ccc(F)cc3)nnc2n1,i,-6,i,i,i,-103
CCOc1ccc(N=Nc2ccc(O)c3ncccc23)cc1,i,11*,i,i,i,20
COc1cc(NC(=O)c2csc(-c3ccncc3)n2)cc(C(=O)Nc2cccc(C(F)(F)F)c2)c1,11*,-26,i,i,i,35
C=CCn1c(Br)nc2c1c(=O)[nH]c(=O)n2C,i,5.5*,i,i,i,21
O=[N+]([O-])c1ccc(Nc2ccc3ccccc3c2)nc1,i,5.5*,i,i,i,-14
CCOC(=O)N1CCC2(CC1)C(C#N)=C(N)Oc1n[nH]c(C)c12,i,-7,i,i,i,2
CC(=O)c1sc(NC(=O)Cc2c(F)cccc2Cl)nc1C,i,-3,i,i,i,36
CCOC(=O)NC(=O)c1cn(C(CC)CO)c(=O)[nH]c1=O (centres undefined),i,-10,i,i,i,-11
CNc1ccccc1,·,·,·,i,·,·
CSC1=NCCN1S(=O)(=O)c1ccc(Cl)cc1,i,-2,i,i,i,-2
COc1cccc(N(CC(=O)NCCSCc2ccc(Cl)cc2)S(C)(=O)=O)c1,i,-10,i,i,i,-2
Nc1nnc(SCC(=O)c2ccc3ccccc3c2)s1,i,-9,i,i,i,75*
Cc1ccc(S(=O)(=O)N2CCOCC2)cc1C(=O)NCCCn1ccnc1,i,4.7*,i,i,i,3
Cc1cccc(NC(=O)c2ccc(Cl)c(S(=O)(=O)N3CCCCCC3)c2)n1,·,·,·,i,·,·
O=C(CN(Cc1ccco1)Cc1ccco1)Nc1cc(S(=O)(=O)N2CCCCC2)ccc1Cl,·,·,·,i,·,·
SMILES,KCNQ1 inh,hERG rescue,KCNQ1 act,KCNK3 block,KCNK9 block,PHOSPHO1 inh
O=C(CN1C(=O)NC(c2ccccc2)(c2ccccc2)C1=O)NCc1ccc(F)cc1,·,·,·,i,·,·
COc1ccc(CNC(=O)C(=O)NCC2OCCN2S(=O)(=O)c2ccc(OC)c(OC)c2)cc1 (centres undefined),i,-2,i,i,i,40
CCOC(=O)c1sc(NC(=O)CSc2nnc(C)s2)c(C(=O)OCC)c1C,i,-7,i,i,-6.8*,4
CC(C)c1nc2sc3ccccc3c(=O)c2c(=O)n1Cc1ccccc1,6*,-3,i,i,i,3
CCC(C)NC(=O)C1CCN(C(=O)COc2ccc3c4c(c(=O)oc3c2C)CCCC4)CC1 (centres undefined),i,-5,i,i,i,44
COCCn1c(SCCN2CCOCC2)nc2c1c(=O)[nH]c(=O)n2C,i,-13,i,i,i,63*
CC(=O)Nc1ccc(C2=NN(c3ccccc3)C(c3ccccc3)C2)cc1 (centres undefined),i,-1,i,i,-6.7*,·
COC(=O)c1cc(NC(=O)CN(c2cccc(OC)c2)S(=O)(=O)c2ccccc2)ccc1Cl,i,-12,i,i,i,-19
Cc1cccc2cc3c(N)c(C(=O)Nc4ccc(N5CCOCC5)cc4)sc3nc12,i,-1,i,-11*,i,-23
CCOC(=O)c1ccc(NC(=O)Cn2nnc(-c3ccccc3)n2)cc1,i,14*,i,i,i,-6
COC(=O)C1=C(C)NC(C)=C(C(=O)OC)C1C(=O)OCC(=O)c1ccc(F)cc1,i,-9,i,i,i,19
O=C(CSc1nccn1-c1ccccc1)NCc1ccc2c(c1)OCO2,i,-3,i,i,i,33
Cc1cc(NC(=O)NC2CCCN2S(=O)(=O)c2ccc(Cl)cc2)no1 (centres undefined),i,-12,i,i,i,7
CC(C)c1ccc(/C=C/C(=O)NC(=S)Nc2ccc(CN3CCOCC3)cc2)cc1,9*,-17,i,i,i,-5
Cc1ccccc1-c1nc(CS(=O)(=O)CC(=O)N(C)C2CCCCC2)c(C)o1,i,-14,i,i,i,-6
O=C(NC(=S)N(CCc1ccccc1)CCc1ccccc1)c1ccco1,i,37*,47*,i,i,11
Cc1cccc(CN2CCN(Cc3cccc4nonc34)CC2CCO)n1 (centres undefined),i,-8,i,i,i,52
O=C(COC(=O)c1ccc(Br)o1)NCCNC(=O)COC(=O)c1ccc(Br)o1,i,-15,i,i,i,·
O=C(COc1ccccc1[N+](=O)[O-])N/N=C/c1cccc(OC(=O)c2ccc3c(c2)OCO3)c1,i,-10,i,i,i,-4
CCOc1cccc2sc(Cl)nc12,i,-10,i,i,i,43
O=C(NCc1ccccc1Cl)C1CCC(CNc2nc(=S)[nH]c3ccccc23)CC1 (centres undefined),i,5.6*,i,i,i,-94
COc1ccc(N2CCN(C(=O)CSc3ncccc3-c3nc4ccccc4[nH]3)CC2)cc1,i,-17,i,i,i,94*
O=c1[nH]c(SCc2nc3ccccc3c(=O)n2-c2ccccc2C(F)(F)F)nc2ccccc12,i,-13,i,i,-6.6*,-7
COc1ccc(C2(CNS(=O)(=O)c3ccccc3)CCOCC2)cc1,i,-12,i,i,i,64*
CC1CCc2nc(/C(C#N)=C/c3cccnc3)sc2C1 (centres undefined),i,-14,i,i,i,20
O=S(=O)(Cc1ccccc1)N=Nc1c(O)[nH]c2ccc(Br)cc12,i,-14,i,i,i,65*
